Test [1] is described as follows: Her2 expression decrease, cell viability multiplex – SKBR3 breast tumor cells, AlphaScreen, ATP viability, primary screen (AID 461).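 As to Her2 level: lower value means less Her2 protein in the cells.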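 As to viability: percent of carrier control wells set as 100% viability.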 The settings on record: SKBR3 Her2 protein level, 18-24 h, measured here: SKBR3 viability, ATP luminescence, at 10 µM. In general terms: In Alpha technology, singlet oxygen from a donor bead excites a nearby acceptor bead.
For test [2], the target named is Receptor tyrosine-protein kinase erbB-2 (Homo sapiens) (UniProt P04626). Described as above. Particulars: 18-24 h, at 10 µM, stronger effect = lower value.
Test [3] is described as follows: reduced viability of SK-BR-3 breast cancer cells – cell-based, 24 h, human, pilot screen (AID 572;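 active = viability at or below 10% of carrier control in both of two separate runs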;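 also: compound exposure lasted between 18 and 24 h rather than exactly 24 h; 100% = carrier-treated control wells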). Particulars: SK-BR-3 viability, CellTiter-Glo luminescence, at 10 µM, stronger effect = lower value. (In ATP-based viability assays light output follows the ATP content of the culture.)
A short description of test [4]: HUVEC growth inhibition – cell-based, human, primary screen (AID 575;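 active = viability at or below 30% in both replicate assays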;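 also: 100% = median of untreated cell wells with 0.1% DMSO on each plate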). Particulars: HUVEC proliferation, CellTiter-Glo luminescence, 72 h; at 10 µM; stronger effect = lower value. The method in brief: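 Timing: 72 h treatment at 37 °C; material: HUVEC primary cells; technique: CellTiter-Glo luminescence measuring cellular ATP; controls: vehicle and MePR control wells; measure: percent of median DMSO-control luminescence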

Test [5] can be described thus: H69AR cell proliferation blockers – human, duplicate replicates, primary screen (AID 580;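 active = viability at or under a set limit in both replicates, limit being median viability minus 3 SD, cut at about 48% in these data, passing the limit was not always enough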;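 also: 100% = mean luminescence of untreated wells and 0% = no signal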). The settings on record: H69AR lung tumor cells viability, ATP luminescence, 72 h; at 10 µM; stronger effect = lower value.
The nature of test [6]: MRP1 drug-resistance reversers in H69AR cells – cell-based, doxorubicin co-treatment, pilot screen (AID 601;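 active = viability loss from added drug above about 55%, and viability with drug at most 40%, in both replicates, limit read from the data, passing the limit was not always enough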). The settings on record: CellTiter-Glo, 72 h, at 10 µM; for differential viability (reversal): stronger effect = higher value.
Test [7] can be described thus: yeast transport mutant growth inhibition pilot in 384-well plates, post-Golgi transport modulator project (AID 636; in the data active = inhibition above about 31%). The settings on record: absorbance 615 nm, about 18 h, stronger effect = higher value.
Test [8] in a line: growth suppression of yeast trafficking mutant, preliminary HTS, modulators of trafficking downstream of Golgi apparatus project, 1536-format plate, OD 615 nm (AID 637; in the data active = inhibition above about 30%). Particulars: yeast transport mutant growth, absorbance 615 nm, 18 h; stronger effect = higher value.
The mark [9] stands for this setting: H69AR cells + 2 uM doxorubicin, measured here: viability with 2 uM doxorubicin, stronger effect = lower value.
The mark [10] stands for this setting: H69AR cells, compound alone cytotoxicity.

Structures are written as SMILES. Activity calls are given as the source filed them.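 The calls were made as follows, unless noted: active = Her2 level under about 52% in both replicate screens, with viability over 70% of control (limit read from the data); inconclusive = Her2 under the limit in one screen only, or viability under 70%; inactive = Her2 level above the set limit.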

Usually viability stands for a read-out of living cells in per cent, often relative to untreated cells. By inhibition is commonly meant the drop in the measured response relative to a control, in per cent.

Sequence of Receptor tyrosine-protein kinase erbB-2 (Homo sapiens) (P04626 whole entry, looked up): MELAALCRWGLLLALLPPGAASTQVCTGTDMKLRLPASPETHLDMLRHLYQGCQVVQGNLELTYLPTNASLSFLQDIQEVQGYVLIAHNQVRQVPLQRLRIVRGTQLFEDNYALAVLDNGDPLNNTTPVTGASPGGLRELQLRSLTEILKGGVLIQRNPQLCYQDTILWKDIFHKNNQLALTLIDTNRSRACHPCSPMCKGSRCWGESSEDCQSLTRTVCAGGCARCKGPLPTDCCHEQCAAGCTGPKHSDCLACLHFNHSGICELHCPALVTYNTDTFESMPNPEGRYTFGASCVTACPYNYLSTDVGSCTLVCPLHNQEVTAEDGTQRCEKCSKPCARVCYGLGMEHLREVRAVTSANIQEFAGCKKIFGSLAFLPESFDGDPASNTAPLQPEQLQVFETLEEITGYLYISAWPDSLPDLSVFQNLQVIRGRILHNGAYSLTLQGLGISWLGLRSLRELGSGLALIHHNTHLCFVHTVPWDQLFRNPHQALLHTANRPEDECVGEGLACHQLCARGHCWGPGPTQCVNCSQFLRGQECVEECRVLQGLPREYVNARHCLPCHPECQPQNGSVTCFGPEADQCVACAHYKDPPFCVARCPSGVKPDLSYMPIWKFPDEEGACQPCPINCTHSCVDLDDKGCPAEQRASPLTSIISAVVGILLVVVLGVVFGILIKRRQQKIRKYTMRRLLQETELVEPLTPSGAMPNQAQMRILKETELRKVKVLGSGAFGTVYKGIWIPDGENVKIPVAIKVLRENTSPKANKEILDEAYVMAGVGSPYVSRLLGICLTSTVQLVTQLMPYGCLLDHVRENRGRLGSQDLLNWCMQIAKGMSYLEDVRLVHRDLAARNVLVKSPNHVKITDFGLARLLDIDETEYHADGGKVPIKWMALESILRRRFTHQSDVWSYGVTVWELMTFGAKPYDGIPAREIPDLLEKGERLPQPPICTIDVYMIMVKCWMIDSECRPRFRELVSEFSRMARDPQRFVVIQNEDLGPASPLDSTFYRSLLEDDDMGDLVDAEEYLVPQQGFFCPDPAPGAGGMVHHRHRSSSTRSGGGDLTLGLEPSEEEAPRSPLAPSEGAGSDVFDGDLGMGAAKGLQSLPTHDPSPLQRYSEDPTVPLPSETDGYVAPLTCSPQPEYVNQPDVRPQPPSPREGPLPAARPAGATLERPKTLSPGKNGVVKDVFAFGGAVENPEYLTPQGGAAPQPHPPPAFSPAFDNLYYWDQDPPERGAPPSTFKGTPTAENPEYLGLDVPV

For `CC(C)=CCCC(C)CN(C)CCc1ccccn1` (stereo not given), the viability is 79% in test [1]; 79% (inactive) in test [3]; 101% (inactive) in test [4]; 98.6% (inactive) in test [5]; 77.3% in test [6] (setting [9]); 98.6% in test [6] (setting [10]). The Her2 level in test [2] was 97% (inactive). Also, the differential viability (reversal) in test [6] (H69AR cells + 2 uM doxorubicin) was 21.2% (inactive). The inhibition in test [7] is -5.19% (inactive); in test [8] it was -3.61% (inactive).
Take `Cc1[nH]c(=O)[nH]c(=O)c1S(=O)(=O)N1CCCC(C(=O)NCc2ccco2)C1` (stereo not given): the viability is 102% in test [1]; 102% (inactive) in test [3]; 96.3% (inactive) in test [4]; 86.4% (inactive) in test [5]; 88.1% in test [6] (setting [9]); 86.4% in test [6] (setting [10]). Besides, the Her2 level in test [2] is 80% (inactive). The differential viability (reversal) in test [6] (H69AR cells + 2 uM doxorubicin) is -1.73% (inactive). Further, the inhibition in test [7] was -3.82% (inactive); in test [8], 0.67% (inactive).
Turning to `CCOC(=O)c1nnn(CC(=O)Nc2cccc(OC)c2)c1C(=O)OCC`, the viability in test [1] is 92.5%; in test [3] it was 92.5% (inactive); in test [4], 100% (inactive); in test [5], 83.7% (inactive); in test [6] (setting [9]), 86.3%; in test [6] (setting [10]), 83.7%. Further, the Her2 level in test [2] is 86.5% (inactive). Besides, the differential viability (reversal) in test [6] (H69AR cells + 2 uM doxorubicin) is -2.59% (inactive). For the same compound, the results for the inhibition in test [7] and in test [8] were -4.53% (inactive) and 0.98% (inactive), respectively.
For the compound `COc1ccc(NC(=O)CSC2=C(C#N)C(c3ccco3)C3=C(CCCC3=O)N2)c(OC)c1` (stereo not given), the viability in test [1] is 108%; in test [3], 108% (inactive); in test [4] it was 86.6% (inactive); in test [5], 73% (inactive); in test [6] (setting [9]) it was 68.8%; in test [6] (setting [10]), 73%. The Her2 level in test [2] was 93% (inactive). Also, the differential viability (reversal) in test [6] (H69AR cells + 2 uM doxorubicin) is 4.23% (inactive). For the same compound, the results for the inhibition in test [7] and in test [8] were -2.11% (inactive) and 0.65% (inactive), respectively.
Consider `CCc1nnc(NC(=O)c2ccc(S(=O)(=O)NCC(C)C)cc2)s1`, for which the viability was 92.5% in test [1]; 92.5% (inactive) in test [3]; 100% (inactive) in test [4]; 98.3% (inactive) in test [5]; 97.2% in test [6] (setting [9]); 98.3% in test [6] (setting [10]). Moreover, in test [2], the Her2 level is 89% (inactive). In addition, in test [6] (H69AR cells + 2 uM doxorubicin), the differential viability (reversal) was 1.11% (inactive). Moreover, the inhibition in test [7] is -5.95% (inactive); in test [8], 0.16% (inactive).
On to `N#Cc1cc2sc3nnc(-c4ccncc4)n3c2cc1C#N`, for which the viability in test [1] is 112%; in test [3] it was 112% (inactive); in test [4], 37.8% (inactive); in test [5], 32.3% (active); in test [6] (setting [9]), 50.5%; in test [6] (setting [10]), 32.3%. Also, the Her2 level in test [2] was 35.5% (active). Moreover, the differential viability (reversal) in test [6] (H69AR cells + 2 uM doxorubicin) was -18.2% (inactive). The values for the inhibition in test [7] and in test [8] were -1.71% (inactive) and 7.94% (inactive), respectively.
Consider `COc1ccc2[nH]c(=O)c(CN(C(=O)c3cccnc3)c3ccccc3OC)cc2c1`, for which the viability in test [1] is 104%; in test [3] it was 104% (inactive); in test [4], 90.8% (inactive); in test [5], 89.1% (inactive); in test [6] (setting [9]), 91.3%; in test [6] (setting [10]), 89.1%. Also, the Her2 level in test [2] was 97% (inactive). Further, the differential viability (reversal) in test [6] (H69AR cells + 2 uM doxorubicin) is -2.19% (inactive). Further, the inhibition in test [7] is -6% (inactive); in test [8], -0.16% (inactive).
On to `COCCNC(=O)CCc1nc(-c2ccccc2)no1`, for which the viability in test [1] was 87%; in test [3], 87% (inactive); in test [4], 92.6% (inactive); in test [5], 103% (inactive); in test [6] (setting [9]), 98.1%; in test [6] (setting [10]), 103%. Moreover, the Her2 level in test [2] is 103% (inactive). Also, the differential viability (reversal) in test [6] (H69AR cells + 2 uM doxorubicin) was 5.2% (inactive). Also, the inhibition in test [7] was -3.47% (inactive); in test [8] it was 2.7% (inactive).
Turning to `CCOC(=O)c1ccc(NS(=O)(=O)c2cccc3nsnc23)cc1`, the viability is 90.5% in test [1]; 90.5% (inactive) in test [3]; 113% (inactive) in test [4]; 95.9% (inactive) in test [5]; 99.1% in test [6] (setting [9]); 95.9% in test [6] (setting [10]). In addition, the Her2 level in test [2] is 106% (inactive). Also, in test [6] (H69AR cells + 2 uM doxorubicin), the differential viability (reversal) is -3.26% (inactive). The inhibition was 1.2% (inactive) in test [7] and 2.22% (inactive) in test [8].
Take `COCCNC(=O)C(C)OC(=O)c1nsc(Cl)c1Cl` (stereo not given): the viability was 103% in test [1]; 103% (inactive) in test [3]; 110% (inactive) in test [4]; 99.3% (inactive) in test [5]; 94.5% in test [6] (setting [9]); 99.3% in test [6] (setting [10]). Further, the Her2 level in test [2] was 108% (inactive). The differential viability (reversal) in test [6] (H69AR cells + 2 uM doxorubicin) was 4.84% (inactive). Moreover, the inhibition in test [7] was -1.08% (inactive); in test [8], 25.7% (inactive).
Take `CCOCC(=O)Nc1sc2c(c1C(=O)OCC)CCCC2`: the viability in test [1] was 89%; in test [3] it was 89% (inactive); in test [4], 54% (inactive); in test [5], 90.5% (inactive); in test [6] (setting [9]), 95.3%; in test [6] (setting [10]), 90.5%. Besides, the Her2 level in test [2] was 89.5% (inactive). In addition, the differential viability (reversal) in test [6] (H69AR cells + 2 uM doxorubicin) is -4.83% (inactive). For the same compound, the inhibition in test [7] was 0.13% (inactive); in test [8], 1.64% (inactive).
For the compound `CC1CCN(S(=O)(=O)c2ccc3[nH]c(=O)cc(C(=O)O)c3c2)CC1`, the viability in test [1] was 98%; in test [3], 98% (inactive); in test [4], 106% (inactive); in test [5], 105% (inactive); in test [6] (setting [9]), 88.3%; in test [6] (setting [10]) it was 105%. Besides, the Her2 level in test [2] was 114% (inactive). Besides, the differential viability (reversal) in test [6] (H69AR cells + 2 uM doxorubicin) is 17.1% (inactive). Further, the results for the inhibition in test [7] and in test [8] were -4.16% (inactive) and -4.1% (inactive), respectively.
Take `CCOc1ccc(-c2nnn(CC(=O)N3CCN(c4ccc(F)cc4)CC3)n2)cc1OCC`: the viability in test [1] was 111%; in test [3] it was 111% (inactive); in test [4], 76% (inactive); in test [5], 81.9% (inactive); in test [6] (setting [9]), 92%; in test [6] (setting [10]), 81.9%. Further, in test [2], the Her2 level was 102% (inactive). In addition, in test [6] (H69AR cells + 2 uM doxorubicin), the differential viability (reversal) is -10.1% (inactive). The inhibition in test [7] is -2.93% (inactive); in test [8] it was -0.33% (inactive).
For the compound `CC(C)(O)C1=NOC(c2ccccc2)C1` (stereo not given), the viability was 98% in test [1]; 98% (inactive) in test [3]; 76.2% (inactive) in test [4]; 71.1% (inactive) in test [5]; 85.8% in test [6] (setting [9]); 71.1% in test [6] (setting [10]). Besides, the Her2 level in test [2] is 108% (inactive). For the same compound, in test [6] (H69AR cells + 2 uM doxorubicin), the differential viability (reversal) was -14.7% (inactive). Further, the inhibition in test [7] is -2.57% (inactive); in test [8], 1.31% (inactive).

The record behind these values is PubChem BioAssay.
